Screens (PubChem)
ASAP1 inh: inhibitors of human ASAP1 ArfGAP activity, primary screen, biochemical, fluorescence polarization. Arf-GAP with SH3 domain, ANK repeat and PH domain-containing protein 1 (Homo sapiens), …. ASAP1-stimulated ARF1 GTP hydrolysis, GDP FP detection. inhibition, % at 16.5 µM. actives 0.19% (n = 360,000). AID 624377, 2012; in the data active means inhibition above about 25%;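 further: 0% = vehicle with enzyme and substrate and 100% = no enzyme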
Target sequence (Q9ULH1 325-724 limits assumed): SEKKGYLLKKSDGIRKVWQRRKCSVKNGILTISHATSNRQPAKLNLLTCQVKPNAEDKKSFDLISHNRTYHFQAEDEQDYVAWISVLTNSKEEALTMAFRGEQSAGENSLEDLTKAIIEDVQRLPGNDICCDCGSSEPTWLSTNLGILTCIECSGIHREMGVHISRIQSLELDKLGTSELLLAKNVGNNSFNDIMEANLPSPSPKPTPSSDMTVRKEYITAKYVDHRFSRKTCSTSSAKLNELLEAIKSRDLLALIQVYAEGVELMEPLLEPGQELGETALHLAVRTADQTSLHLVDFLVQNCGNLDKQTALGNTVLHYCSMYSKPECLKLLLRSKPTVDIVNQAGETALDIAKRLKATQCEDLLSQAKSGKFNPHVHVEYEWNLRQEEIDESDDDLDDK
PAFAH1B3 FP inh: PAFAH1B3 enzyme inhibitors, primary screen, biochemical, fluorescence polarization, human | Platelet-activating factor acetylhydrolase IB subunit alpha1 (Homo sapiens), Q15102 | recombinant PAFAH1B3, FP-rhodamine probe | inhibition, % at 3.39 µM | actives 0.28% (n = 340,000);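 active means inhibition above the screen-wide average of all tested compounds plus 3 SD, cut at about 25% in these data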;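 further: 0% = enzyme with DMSO only and 100% = wells lacking PAFAH1B3 protein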
ARFGAP1 inh: inhibitors of rat ARFGAP1 GAP activity, primary screen, biochemical, fluorescence polarization, GDP tracer. ADP-ribosylation factor GTPase-activating protein 1 (Rattus norvegicus), Q62848. inhibition, % at 16.5 µM. actives 0.26% (n = 360,000). Arfgap1-stimulated ARF1 GTP hydrolysis, GDP FP detection;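 active means inhibition above a per-plate limit, mean inhibition of low control wells plus 3 SD, cut at about 25% in these data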;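 further: 0% = DMSO wells with enzyme and 100% = wells lacking Arfgap1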
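material = rat Arfgap1 catalytic domain, aa 1-136 | also added = human ARF1(Δ1-17)-GTP substrate | compound dosing = one concentration, 16.5 µM, DMSO 1.26% | times = GTP hydrolysis reaction 2 h at 25 °C | measured by = FP, GDP Alexa 633 tracer displaced from anti-GDP antibody, 620/688 nm | evaluation = percent inhibition of Arfgap1-stimulated GTP hydrolysis | replication = single well per compound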
pPAFAH inh: pPAFAH enzyme inhibitors, primary screen, biochemical, fluorescence polarization, human | Platelet-activating factor acetylhydrolase (Homo sapiens), Q13093 | recombinant pPAFAH, FP-rhodamine probe fluorescence polarization | inhibition, % at 3.39 µM | actives 1.5% (n = 330,000) | AID 463082, 2010;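 active means inhibition above the mean inhibition across the screen plus 3 SD, cut at about 25% in these data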;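 further: inhibitors block binding of the rhodamine activity-based probe so polarization drops; 0% = enzyme with DMSO and 100% = wells lacking pPAFAH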
PAFAH1B2 inh: PAFAH1B2 enzyme inhibitors, primary screen, biochemical, fluorescence polarization, human | Platelet-activating factor acetylhydrolase IB subunit alpha2 (Homo sapiens), P68402 | recombinant PAFAH1B2, FP-rhodamine activity probe | inhibition, % at 3.39 µM | actives 1.2% (n = 340,000) | AID 492953, 2010;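 active means inhibition above the mean of all tested compounds plus 3 SD, cut at about 24% in these data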;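 further: 0% = enzyme with DMSO and 100% = wells lacking PAFAH1B2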
Target sequence (P68402 whole entry, looked up): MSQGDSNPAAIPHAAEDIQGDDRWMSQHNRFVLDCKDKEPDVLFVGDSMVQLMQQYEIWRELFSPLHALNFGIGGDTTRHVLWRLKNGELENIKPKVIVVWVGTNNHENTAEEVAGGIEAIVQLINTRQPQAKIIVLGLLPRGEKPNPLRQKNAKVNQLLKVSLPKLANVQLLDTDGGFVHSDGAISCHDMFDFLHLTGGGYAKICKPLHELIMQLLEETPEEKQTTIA
PAFAH2 inh: PAFAH2 enzyme inhibitors, primary screen, biochemical, fluorescence polarization, human | inhibition, % at 3.39 µM | actives 0.99% (n = 340,000) | recombinant PAFAH2, FP-rhodamine activity probe | Platelet-activating factor acetylhydrolase 2, cytoplasmic (Homo sapiens), Q99487;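 active means inhibition above the mean over all tested compounds plus 3 SD, cut at about 30% in these data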;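 further: inhibitors block probe labeling of enzyme so polarization drops; 0% = enzyme with DMSO and 100% = wells lacking PAFAH2 protein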
pPAFAH FP conf: pPAFAH (PLA2G7) enzyme inhibitors, confirmation, biochemical, fluorescence polarization, human. shares compounds with pPAFAH inh. recombinant pPAFAH, FP-Rh probe fluorescence polarization. inhibition, % at 3.39 µM. actives 72% (n = 2,300). AID 463230, 2010;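 active means mean inhibition of the triplicate above the hit cutoff set for the earlier primary screen, cut at about 25% in these data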;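 further: 0% = enzyme with DMSO and 100% = wells lacking pPAFAH enzyme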
* = called active by the depositor; / = no result shown. Most compounds without a hit are left out; they make up all but 2.8% or so of the library.

SMILES | ASAP1 inh | PAFAH1B3 FP inh | ARFGAP1 inh | pPAFAH inh | PAFAH1B2 inh | PAFAH2 inh | pPAFAH FP conf
O=C(O)c1ccc(N2CCc3ccccc32)c([N+](=O)[O-])c1 | -2 | 7 | -12 | 6 | 5 | 2 | /
O=C(C[n+]1ccccc1)N/N=C/c1ccc(C(=O)O)cc1 | -22 | 6 | 10 | 2 | 4 | -1 | /
CCCCCNC(=O)c1ccc2c(=O)[nH]c3c(C(=O)NCC4CCCO4)sc(=S)n3c2c1 (centres undefined) | 7 | 38* | 0 | 62* | 49* | 45* | 74*
CC(=O)c1c(C)[nH]c(C(=O)OCC(=O)N2CCN(c3ccccc3)CC2)c1C | -18 | / | 7 | / | / | / | /
Cc1ccc(S(=O)(=O)N(C)C)cc1NC(=O)CN1C(=O)NC(Cc2ccccc2)C1=O (centres undefined) | 8 | -2 | -2 | 42* | 2 | -3 | -3
COc1ccc(OC)c(CN2CCCC(C(=O)c3ccccc3SC)C2)c1 (centres undefined) | -8 | 4 | 6 | 58* | 1 | 1 | 5
COc1ccc2nc(NC(=O)CSc3nnc(C)n3N)sc2c1 | 5 | -2 | 2 | 38* | 6 | 0 | 7
Cc1ccc(N2C(=O)CC(Cc3cc(C)cc(C)c3)C2=O)cc1 (centres undefined) | -9 | 0 | 9 | 50* | 3 | -6 | 5
COC1=CC(=O)C(O)=C(CCCCCCC/C=C/CCCCCCCC2=C(O)C(=O)C=C(OC)C2=O)C1=O | / | 41* | / | 95* | 94* | 101* | 95*
Nc1nc(-c2ccccc2)c(N=Nc2ccccc2Cl)s1 | 7 | 16 | 19 | 39* | 5 | 5 | 53*
CN(CC(=O)Nc1ccc(C(N)=O)cc1)CC(=O)Nc1ccccc1Br | 7 | 7 | -7 | 59* | -2 | -8 | 4
O=C1N=C(N2CCN(c3cccc4ccccc34)CC2)S/C1=C/c1cccs1 | -3 | -1 | -1 | -2 | -4 | 5 | /
COc1cccc2nc3cc(C)c(C)cc3nc12 | 10 | 25 | -3 | 42* | 23 | 25 | 13
O=[N+]([O-])c1ccccc1NC(=S)N/N=C/c1ccc(O)c(O)c1 | 11 | 24 | 5 | 59* | 5 | 49* | 64*
O=C(NCc1ccc(OC(F)(F)F)cc1)C1CC(c2c(Cl)cccc2Cl)=NO1 (centres undefined) | 4 | 2 | 5 | 38* | 10 | -8 | 22
O=C(O)COc1ccc(/C=C2/SC(=S)N(Cc3ccccc3)C2=O)cc1 | -10 | 9 | -5 | 54* | 4 | 12 | 19
O=C(O)c1ccc(N/N=C/c2ccc(-c3cc(Cl)ccc3Cl)o2)cc1 | 5 | 17 | 5 | 37* | 13 | 20 | 56*
OC(c1ccc(-c2ccccc2)cc1)c1ncc(-c2ccc(F)cc2)[nH]1 (centres undefined) | 7 | / | 19 | / | / | / | /
C=CCOc1ccc(C(c2c(C(=O)O)[nH]c3ccccc23)c2c(C(=O)O)[nH]c3ccccc23)cc1 | -1 | 8 | -29 | 44* | 66* | 55* | 30*
C[C@H](CO)N1C[C@H](C)[C@@H](CN(C)C(=O)Nc2ccc(C(F)(F)F)cc2)Oc2ccc(NS(=O)(=O)c3ccc(F)cc3)cc2C1=O | -5 | 9 | -6 | 61* | 11 | 9 | 59*
COc1ccc(S(=O)(=O)N2CCOCC2)cc1NC(=O)c1ccc(SC)cc1OC | 14 | / | -3 | / | / | / | /
COc1cc(-c2nnc(SCc3cc(=O)oc4cc(O)c(O)cc34)o2)cc(OC)c1OC | 0 | 28* | -7 | 59* | 4 | 42* | 75*
CC(=O)COc1ccc2c3c(c(=O)oc2c1C)CCCCC3 | 5 | -1 | -9 | 15 | -1 | -6 | /
O=Cc1ccc(N2CCN(S(=O)(=O)c3ccc4c(c3)CC(=O)N4)CC2)cc1 | -2 | / | -7 | / | / | / | /
COc1ccccc1Nc1nc(-c2sc(NC(=O)c3ccccc3)nc2C)cs1 | 8 | -3 | 7 | 5 | 0 | -9 | /
SMILES | ASAP1 inh | PAFAH1B3 FP inh | ARFGAP1 inh | pPAFAH inh | PAFAH1B2 inh | PAFAH2 inh | pPAFAH FP conf
CCNc1cc(O)ccc1C | / | 15 | / | 75* | 14 | 26 | 12
CCCCn1cnc2sc(-c3ccccc3)cc2c1=O | 3 | 2 | -3 | 1 | 5 | 3 | /
Cc1ccc(NC(=O)CCNC(=O)Cn2cnc3ccccc3c2=O)cc1F | -2 | 0 | -7 | 0 | 14 | -9 | /
Cc1ccc(C)c(NS(=O)(=O)c2ccc3[nH]c(=O)[nH]c3c2)c1 | 5 | 5 | 2 | 11 | 2 | -9 | /
Cc1ccc(/C=C/C(=O)c2ccccc(=O)c2O)c(C)c1 | 6 | 4 | -2 | 69* | -5 | 21 | 14
CC1(C)CC(NC(=O)c2cccc([N+](=O)[O-])c2)CC(C)(C)N1 | 0 | 14 | 7 | -4 | 3 | -2 | /
CCn1c(NC(=O)c2cccc(Cn3cc(Cl)cn3)c2)nc2ccccc21 | -1 | 4 | 7 | 65* | 3 | 0 | 65*
COc1ccccc1CN(C)C(=O)c1ccccc1SCC(=O)N1CCCC1 | -3 | 6 | -7 | 0 | 4 | 0 | /
COc1ccc(CCNC(=O)c2coc(=O)c(Br)c2)cc1 | -3 | / | -15 | 1 | / | / | /
N=C1/C(=C/c2ccc(-c3cccc(C(=O)O)c3)o2)C(=O)N=C2SC=C(c3ccccc3)N12 | -6 | 27* | -18 | 50* | 26* | 32* | 62*
O=C(C[C@H]1C/C=C\CC[C@H](Cc2ccc(F)cc2)C(=O)O[C@H](c2ccccc2)CNC1=O)N[C@H](CO)Cc1ccccc1 | 2 | 13 | 14 | 55* | 4 | 6 | -3
O=C(CCOc1ccccc1)Nc1ccnn1C1CCN(Cc2ccc(CO)o2)CC1 | 6 | 0 | 3 | 43* | 4 | 6 | 7
